Screening data from PubChem BioAssay.
mABHD4 FP – ABHD4 (mouse) inhibition, primary FP screen. purified mABHD4, FP-Rh probe fluorescence polarization. hit rate 0.54% among 370,000. Q8VD66. inhibition, % at 8.92 µM. AID 720543;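 active = inhibition exceeding the mean over every tested compound plus 3 SD, cut at about 30% in these data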;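 note: 0% = plate median of compound wells and 100% = S159A mutant with DMSO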
Target sequence (Q8VD66 whole entry, looked up): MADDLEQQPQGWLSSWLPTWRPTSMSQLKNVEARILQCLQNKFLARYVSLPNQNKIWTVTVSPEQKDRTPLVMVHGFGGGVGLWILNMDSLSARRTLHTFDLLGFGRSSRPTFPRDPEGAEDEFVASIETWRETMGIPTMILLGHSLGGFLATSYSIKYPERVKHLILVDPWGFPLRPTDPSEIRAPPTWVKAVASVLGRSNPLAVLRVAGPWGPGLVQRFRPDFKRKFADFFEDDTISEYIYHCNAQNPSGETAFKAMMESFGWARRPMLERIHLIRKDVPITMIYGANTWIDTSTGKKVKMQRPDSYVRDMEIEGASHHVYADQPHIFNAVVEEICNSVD
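Assay system: Wild-type mouse ABHD4 protein | Medium: HEPES pH 7.0 buffer, 150 mM NaCl, 0.01% Pluronic F-127 | Incubation: Enzyme–compound pre-incubation 45 min, then probe 60 min, both 25 °C | Technique: Fluorescence polarization with parallel and perpendicular emission, 525/598 nm | Evaluation: % inhibition of FP-Rh probe binding versus controls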
Tn7 DDE FP – disrupts Tn7 cyclic peptide binding to fibrin D-Dimer-E complex; P02675; FP displacement of FITC-Tn7 peptide from fibrin DD(E); 0% = median of compound wells per plate; inhibition, % at 8.3 µM; hit rate 0.13% among 370,000; AID 720508;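 active = inhibition above the mean of compounds falling within the control limits plus 3 SD of them, cut at about 14% in these data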;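 note: 0% = plate median of compound wells and 100% = 10 µM Aha-Tn7 peptide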
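Measure: % inhibition scaled between sample-field median and high-control FP; Test system: human fibrin DD(E); Quantity: 2 µM final DD(E) protein; Doses: one dose, 8.3 µM nominal; Schedule: compound with protein 10 min, then 3 h after probe, room temperature; Detection: fluorescence polarization; Medium: Tris buffer with calcium and detergent, pH 7.8.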
Tn6 DDE FP – DD(E)-Tn6 binding inhibition, primary FP screen | Fibrin DD(E) TRITC-Tn6 fluorescence polarization displacement | AID 720509 | hit rate 0.21% among 370,000 | inhibition, % at 8.3 µM | P02675;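 active = inhibition above a per-campaign cutoff: mean of compounds within control limits plus 3 SD, cut at about 15% in these data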;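 note: 0% = median of all compound wells on the plate and 100% = blocking peptide control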
HTRA1 inhibitor – blocks human HTRA1 serine peptidase. Q92743. recombinant HTRA1, FP-rhodamine activity-based probe, fluorescence polarization. inhibition, % at 5.96 µM. hit rate 0.5% among 340,000. AID 504803; in the data active = inhibition above about 36%;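 note: 0% = enzyme with DMSO and 100% = wells lacking enzyme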
SIAE primary – human SIAE inhibition, primary screen; inhibition, % at 9.66 µM; Q9HAT2; hit rate 0.69% among 370,000; SIAE FP-Rh probe binding, fluorescence polarization;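 active = inhibition above a cutoff: mean of compounds within the control limits plus 3 SD of those, cut at about 17% in these data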;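 note: 0% = plate median of compound wells and 100% = probe without SIAE protein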
TCR-CD3 inh – blocks the human TCR-CD3 interaction | TAMRA-labeled TCR probe fluorescence, biochemical | inhibition, % at 9.4 µM | hit rate 0.37% among 360,000; in the data active = inhibition above about 19%;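 note: recombinant mutant TCR 2C K166C tagged with TAMRA read by polarization; 0% = receptor in buffer alone and 100% = receptor with positive control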
HTRA1 inh conf – confirmation of human HTRA1 inhibitors; shares compounds with HTRA1 inhibitor; recombinant HTRA1, FP-rhodamine activity-based probe, fluorescence polarization; inhibition, % at 5.96 µM; hit rate 66% among 1,600;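 active = mean inhibition over three repeats above a set limit taken from the earlier primary screen, cut at about 37% in these data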;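 note: 0% = HTRA1 with DMSO and 100% = wells lacking HTRA1; inhibitors block probe binding so polarization drops and inhibition rises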
The depositor's hits bear a star. Most compounds without a hit are left out; they make up all but 1.8% or so of the library.

What do the screens show for `O=C(Nc1ccc(F)cc1)OCc1cn(Cc2ccccc2C(F)(F)F)nn1`?
mABHD4 FP: -5.0; Tn7 DDE FP: 5.4; Tn6 DDE FP: 3.8; SIAE primary: -2.3

How did CCN(CC)c1ccc(C(NC(=O)C(C)C)c2ccc3cccnc3c2O)cc1 (stereo not drawn) do in these assays?
mABHD4 FP: 5.5; Tn7 DDE FP: 5.0; Tn6 DDE FP: 0.6; HTRA1 inhibitor: 56.2*; SIAE primary: 15.4; TCR-CD3 inh: -9.9; HTRA1 inh conf: 61.0*

How did CCCC(=O)NC(c1ccc(Cl)cc1)c1ccc2cccnc2c1O (stereo not drawn) do in these assays?
mABHD4 FP: 17.8; Tn7 DDE FP: 5.2; Tn6 DDE FP: -5.1; HTRA1 inhibitor: 46.4*; SIAE primary: 13.4; TCR-CD3 inh: -8.3; HTRA1 inh conf: 48.4*

How did O=C(N/N=C/c1c[nH]c2ccccc12)c1ccc(O)c(O)c1 do in these assays?
mABHD4 FP: 27.1; Tn7 DDE FP: -0.8; Tn6 DDE FP: -2.8; HTRA1 inhibitor: 53.0*; SIAE primary: 5.4; TCR-CD3 inh: 6.4; HTRA1 inh conf: 82.4*

Results for Cc1ccc(CNc2ccc(N3CCOCC3)cc2)s1 ?
mABHD4 FP: 27.2; Tn7 DDE FP: -8.5; Tn6 DDE FP: -6.8; HTRA1 inhibitor: 36.4*; SIAE primary: 8.1; TCR-CD3 inh: 0.4; HTRA1 inh conf: 3.1

What do the screens show for `CC(=O)O[C@H]1C=C[C@@H](C#Cc2ccc(C(C)(C)C)cc2)O[C@@H]1COC(=O)Nc1ccccc1`?
mABHD4 FP: -8.7; Tn7 DDE FP: -3.8; Tn6 DDE FP: -6.3; SIAE primary: -7.5; TCR-CD3 inh: 1.5

How did COc1ccccc1C1C(C(=O)NCc2ccccc2)=C(C)Nc2ncnn21 (stereo not drawn) do in these assays?
mABHD4 FP: 1.5; Tn7 DDE FP: 3.7; Tn6 DDE FP: -0.9; HTRA1 inhibitor: -2.7; SIAE primary: 1.4; TCR-CD3 inh: -1.2

What do the screens show for `C/C(=N\NC(=O)c1ccc(C)cc1C)c1ccc2c(c1)OCO2`?
mABHD4 FP: 8.7; Tn7 DDE FP: -4.8; Tn6 DDE FP: -4.0; HTRA1 inhibitor: -3.3; SIAE primary: -2.5; TCR-CD3 inh: -1.4

What do the screens show for `Cc1ccc(O)c(CNCCNCc2cc(C)ccc2O)c1`?
mABHD4 FP: 13.4; Tn7 DDE FP: 1.7; Tn6 DDE FP: -4.0; HTRA1 inhibitor: 37.8*; SIAE primary: 3.4; TCR-CD3 inh: 4.1; HTRA1 inh conf: 52.7*

What do the screens show for `Cc1cc(C(=O)N/N=C/c2ccc([N+](=O)[O-])s2)c2ccccc2n1`?
mABHD4 FP: 16.3; Tn7 DDE FP: 4.0; Tn6 DDE FP: 2.1; HTRA1 inhibitor: 46.7*; SIAE primary: 14.9; TCR-CD3 inh: 3.0; HTRA1 inh conf: 28.6

How did CC1(c2ccccc2Cl)NC(=O)N(CC(=O)N2CCc3ccccc3C2)C1=O (stereo not drawn) do in these assays?
mABHD4 FP: 2.9; Tn7 DDE FP: 5.3; Tn6 DDE FP: -0.1; HTRA1 inhibitor: -0.9; SIAE primary: 0.6; TCR-CD3 inh: 4.6

What do the screens show for `Nc1ncnc(Oc2cccc3cccnc23)c1[N+](=O)[O-]`?
mABHD4 FP: -6.5; Tn7 DDE FP: -1.4; Tn6 DDE FP: -6.9; HTRA1 inhibitor: 39.6*; SIAE primary: -3.1; TCR-CD3 inh: -4.8; HTRA1 inh conf: 34.0

How did O=C(NCc1cccs1)C1C2C=CC3(CN(Cc4ccccc4)C(=O)C13)O2 (stereo not drawn) do in these assays?
mABHD4 FP: -5.7; Tn7 DDE FP: 10.1; Tn6 DDE FP: -4.6; SIAE primary: -1.0

Results for CCOC(=O)c1c(C)[nH]c(C(=O)N/N=C\c2ccccc2O)c1C ?
mABHD4 FP: -6.3; Tn7 DDE FP: -1.1; Tn6 DDE FP: -6.5; HTRA1 inhibitor: -3.6; SIAE primary: 15.0; TCR-CD3 inh: 0.8

How did CN(C)CCCNc1cc(C(C)(C)C)nc2c(-c3ccc(Cl)cc3)cnn12 do in these assays?
mABHD4 FP: 26.3; Tn7 DDE FP: -2.3; Tn6 DDE FP: -4.5; HTRA1 inhibitor: 49.3*; SIAE primary: 6.4; TCR-CD3 inh: -8.9; HTRA1 inh conf: 69.8*

Results for CC(C)CCN(C)C1CCN(C(=O)Nc2ccc3c(c2)OCO3)CC1 ?
mABHD4 FP: 3.0; Tn7 DDE FP: -3.7; Tn6 DDE FP: 0.1; SIAE primary: -1.4

What do the screens show for `Cc1ccc(C(NC(=O)C(C)C)c2cc([N+](=O)[O-])c3cccnc3c2O)cc1` (stereo not drawn)?
mABHD4 FP: 16.8; Tn7 DDE FP: 1.2; Tn6 DDE FP: 5.8; HTRA1 inhibitor: 37.0*; SIAE primary: 3.2; TCR-CD3 inh: -4.3; HTRA1 inh conf: 65.2*

How did C=CCn1c(-c2ccccc2)n[nH]c1=S do in these assays?
mABHD4 FP: -1.4; Tn7 DDE FP: -0.1; Tn6 DDE FP: 1.4; HTRA1 inhibitor: 3.3; SIAE primary: 11.7; TCR-CD3 inh: -3.4

How did CN(C)c1ccc(NC(=O)CSCc2nc3c(nnn3Cc3ccc(F)cc3)c(=O)[nH]2)cc1 do in these assays?
HTRA1 inhibitor: 37.9*; HTRA1 inh conf: 2.5

What do the screens show for `CC(C)C(=O)NC(c1cccs1)c1cc([N+](=O)[O-])c2cccnc2c1O` (stereo not drawn)?
HTRA1 inhibitor: 37.7*; HTRA1 inh conf: 36.6*

Results for Oc1c(CN2CCCCC2)ccc2cccnc12 ?
mABHD4 FP: 21.9; Tn7 DDE FP: 6.0; Tn6 DDE FP: 0.7; HTRA1 inhibitor: 73.5*; SIAE primary: 6.9; TCR-CD3 inh: 13.1; HTRA1 inh conf: 69.1*

How did CN(Cc1ccco1)C(=O)CN1C(=O)C2(OCCCO2)c2ccccc21 do in these assays?
mABHD4 FP: -1.4; Tn7 DDE FP: -0.5; Tn6 DDE FP: 1.2; SIAE primary: 5.6

How did CC(C)CC(=O)NC(c1cccs1)c1ccc2cccnc2c1O (stereo not drawn) do in these assays?
HTRA1 inhibitor: 42.9*; HTRA1 inh conf: 38.3*

Results for COc1cccc2c1NC(C(=O)O)C1CC=CC21 (stereo not drawn) ?
HTRA1 inhibitor: 61.9*; HTRA1 inh conf: 60.7*

Results for CCC(=O)NC(c1cccs1)c1cc([N+](=O)[O-])c2cccnc2c1OC (stereo not drawn) ?
mABHD4 FP: 9.9; Tn7 DDE FP: -1.8; Tn6 DDE FP: -1.3; SIAE primary: 2.3; TCR-CD3 inh: 1.3

How did CNc1c(NS(=O)(=O)c2ccc(Cl)s2)c(=O)oc2ccccc12 do in these assays?
mABHD4 FP: -2.0; Tn7 DDE FP: 2.1; Tn6 DDE FP: 2.1; HTRA1 inhibitor: 128.6*; SIAE primary: 1.8; TCR-CD3 inh: 9.0; HTRA1 inh conf: 13.9

What do the screens show for `Oc1c(CN2CCOCC2)ccc2ccccc12`?
mABHD4 FP: 27.2; Tn7 DDE FP: -6.0; Tn6 DDE FP: -2.6; HTRA1 inhibitor: 11.4; SIAE primary: 6.5; TCR-CD3 inh: 4.2
